Among the data in ChEMBL document CHEMBL1124389, “Spermexatin and spermexatol: new synthetic spermidine-based siderophore analogues” (1989) are Growth zone values, retold here.

What all share (type): functional
Experiment [1] has as its system Escherichia coli. The experiment can be described thus: Compound (0.2 mM) was tested for the ability to stimulate growth of Escherichia coli RW 193 at 18 h. In a few lines:
(§1)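 Disk-diffusion growth-promotion assay on E. coli RW 193 (FepA+) or its FepA− derivative UT2300. Cells were seeded at 10⁴/mL into Luria agar containing the iron chelator EDDA. Siderophores were dissolved in ethanol at 50, 10, 1 or 0.2 mM, spotted onto sterile disks, and the ethanol was evaporated. Plates were incubated 18 h at 37 °C and scored for growth around the disks. A 10 mM FeCl₃ disk served as positive control.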

Experiment [2] concerns Escherichia coli. The experiment is described as follows: Compound (0.2 mM) was tested for the ability to stimulate growth of Escherichia coli UT 2300 at 18 h. In a few lines:
as §1

The subject of experiment [3] is Escherichia coli. The experiment is described as follows: Compound (10 mM) was tested for the ability to stimulate growth of Escherichia coli RW 193 at 18 h. The gist of the method: as §1
The subject of experiment [4] is Escherichia coli. The experiment is described as follows: Compound (10 mM) was tested for the ability to stimulate growth of Escherichia coli UT 2300 at 18 h. In a few lines: as §1
In experiment [5] the test system is Escherichia coli. The experiment can be described thus: Compound (1 mM) was tested for the ability to stimulate growth of Escherichia coli RW 193 at 18 h. In a few lines:
as §1

Experiment [6] relates to Escherichia coli. The experiment can be described thus: Compound (50 mM) was tested for the ability to stimulate growth of Escherichia coli RW 193 at 18 h. The gist of the method:
as §1

For experiment [7], the system named is Escherichia coli. The experiment is described as follows: Compound (50 mM) was tested for the ability to stimulate growth of Escherichia coli UT 2300 at 18 h. The gist of the method:
as §1

For experiment [8], the system named is Vibrio cholerae. The experiment is described as follows: Compound (0.2 mM) was tested for the ability to stimulate growth of Vibrio cholera 1510 at 18 h.
Experiment [9] relates to Vibrio cholerae. The experiment can be described thus: Compound (0.2 mM) was tested for the ability to stimulate growth of Vibrio cholera Lou 15 at 18 h.
Experiment [10] relates to Vibrio cholerae. The experiment can be described thus: Compound (10 mM) was tested for the ability to stimulate growth of Vibrio cholera 1510 at 18 h.
Experiment [11] concerns Vibrio cholerae. The experiment is described as follows: Compound (10 mM) was tested for the ability to stimulate growth of Vibrio cholera Lou 15 at 18 h.
For experiment [12], the system named is Vibrio cholerae. The experiment is described as follows: Compound (1 mM) was tested for the ability to stimulate growth of Vibrio cholera 1510 at 18 h.
Experiment [13] concerns Vibrio cholerae. The experiment can be described thus: Compound (1 mM) was tested for the ability to stimulate growth of Vibrio cholera Lou 15 at 18 h.
In experiment [14] the test system is Vibrio cholerae. The experiment is described as follows: Compound (50 mM) was tested for the ability to stimulate growth of Vibrio cholera 1510 at 18 h.
Experiment [15] deals with Vibrio cholerae. The experiment is described as follows: Compound (50 mM) was tested for the ability to stimulate growth of Vibrio cholera Lou 15 at 18 h.
Experiment [16] relates to Escherichia coli. The experiment is described as follows: Compound (1 mM) was tested for the ability to stimulate growth of Escherichia coli UT 2300 at 18 h. The gist of the method: as §1
The test system of experiment [17] is Vibrio cholerae. The experiment is described as follows: Compound (0.2 mM) was tested for the ability to stimulate growth of Vibrio cholera Lou 15 at 42h.
Experiment [18] deals with Vibrio cholerae. The experiment is described as follows: Compound (10 mM) was tested for the ability to stimulate growth of Vibrio cholera Lou 15 at 42h.
The subject of experiment [19] is Vibrio cholerae. The experiment can be described thus: Compound (1 mM) was tested for the ability to stimulate growth of Vibrio cholera Lou 15 at 42h.

With `CN(O)C(=O)CCC(=O)NCCCCN(CCCNC(=O)CCC(=O)N(C)O)C(=O)CCC(=O)N(C)O`, the Growth zone turned out to be 0 mm in experiment [1]; 0 mm in experiment [2]; 0 mm in experiment [3]; 0 mm in experiment [4]; 0 mm in [5]; 12 mm in [6]. Besides, the Growth zone turned out to be 12 mm in [7]; 0 mm in experiment [8]; 16 mm in experiment [9]; 0 mm in experiment [10]; 17 mm in [11]; 0 mm in [12]. In addition, the Growth zone came out at 17 mm in [13], 0 mm in experiment [14], 19 mm in [15] and 0 mm in experiment [16].

With `CN(O)C(=O)CCCC(=O)NCCCCN(CCCNC(=O)CCCC(=O)N(C)O)C(=O)CCCC(=O)N(C)O`, the Growth zone amounted to 0 mm in experiment [1]; 0 mm in experiment [2]; 10 mm in experiment [3]; 10 mm in experiment [4]; 0 mm in [5]; 18 mm in experiment [6]. Further, the Growth zone amounted to 16 mm in [7]; 0 mm in experiment [8]; 0 mm in experiment [17]; 0 mm in experiment [10]; 0 mm in [18]; 0 mm in [12]. Also, the Growth zone in [19] was determined as 0 mm; in [14], 12 mm; in experiment [15], 12 mm; in experiment [16], 0 mm.

Regarding `O=C(N[C@H]1COC(=O)[C@@H](NC(=O)c2cccc(O)c2O)COC(=O)[C@@H](NC(=O)c2cccc(O)c2O)COC1=O)c1cccc(O)c1O` [ENTEROBACTIN], the Growth zone came out at 28 mm in [1]; 0 mm in experiment [2]; 0 mm in [4]; 40 mm in experiment [5]; 0 mm in experiment [8]; 0 mm in experiment [9]. Besides, the Growth zone in [10] was found to be 0 mm; in experiment [11] it was 28 mm; in experiment [12], 0 mm; in experiment [13] it was 22 mm; in experiment [16] it was 0 mm.

`CN(O)C(=O)CCC(=O)N(CCCCNC(=O)c1cccc(O)c1O)CCCNC(=O)c1cccc(O)c1O` [SPERMEXATOL]: the Growth zone turned out to be 0 mm in experiment [1]; 0 mm in experiment [2]; 12 mm in [3]; 0 mm in [4]; 0 mm in [5]; 21 mm in [6]. Moreover, the Growth zone in experiment [7], in experiment [8], in experiment [17], in experiment [10], in experiment [18] and in experiment [12] was 0 mm in each case. Also, the Growth zone in experiment [19] was 0 mm; in [14], 28 mm; in experiment [15], 36 mm; in [16] it was 0 mm.

For `CC1OC(c2cccc(O)c2O)=NC1C(=O)NCCCN(CCCNC(=O)c1cccc(O)c1O)C(=O)C1N=C(c2cccc(O)c2O)OC1C` (centres undefined) [VIBRIOBACTIN], the Growth zone in experiment [1], in [2], in experiment [3], in [4], in experiment [5] and in [6] was 0 mm in each case. Also, the Growth zone in [7] turned out to be 0 mm; in experiment [8], 0 mm; in experiment [9] it was 32 mm; in experiment [10], 0 mm; in experiment [11] it was 32 mm; in [12], 0 mm. Further, the Growth zone in experiment [13] was found to be 32 mm; in experiment [14], 0 mm; in experiment [16], 0 mm.
